Test results taken from publication PMC11520665 (Critical Care, 2024).
Numbered stars: 1 amine (or outer) side, 2 acyl side, 3 side chain; on linkers, the order of the positions; unused ones are H or OH. Bridge positions count the residues as written; N and C are the ends. Square brackets hold non-standard residues; d marks the D form. Peptide text beside a SMILES is read from it. * marks the point of attachment. Orn(4R-OH,5R-OCH2CH2NMe3+) = C[N+](C)(C)CCO[C@@H](N[*:3])[C@H](O)C[C@H](N[*:1])C(=O)[*:2]; pTerphenylCO(4''-OnC5H11) = CCCCCOc1ccc(-c2ccc(-c3ccc(C(=O)*)cc3)cc2)cc1; hTyr(3S-OH,4S-OH) = N[C@H](C(=O)O)[C@H](O)[C@@H](O)c1ccc(O)cc1; Pro(3S-OH,4S-Me) = C[C@H]1CN[C@H](C(=O)O)[C@H]1O; Hyp = O=C(O)[C@@H]1C[C@@H](O)CN1

What was measured:
[1] = Safety: treatment-emergent adverse events; type: in vivo, patients (adults); conditions: safety population
How it was run: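 Post-hoc pooled data from two randomised, double-blind, double-dummy trials. The safety population was adults in the ICU at randomisation who received ≥1 dose. Dosing was IV test compound weekly (400 mg Day 1, 200 mg Day 8, optional later 200 mg) or IV comparator echinocandin daily (70 mg Day 1, then 50 mg/day). TEAEs ran from dosing to follow-up, coded MedDRA 23.0, graded mild/moderate/severe, and summarised descriptively.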

[2] = cited from earlier work
[3] = ICU at randomisation, n=46 rezafungin, n=67 caspofungin
[4] = ICU at randomisation, number of events per severity

For `CCCCCOc1ccc(-c2ccc(-c3ccc(C(=O)N[C@H]4C[C@@H](O)[C@@H](OCC[N+](C)(C)C)NC(=O)[C@@H]5[C@@H](O)[C@@H](C)CN5C(=O)[C@H]([C@@H](C)O)NC(=O)[C@H]([C@H](O)[C@@H](O)c5ccc(O)cc5)NC(=O)[C@@H]5C[C@@H](O)CN5C(=O)[C@H]([C@@H](C)O)NC4=O)cc3)cc2)cc1` [Rezafungin] ({pTerphenylCO(4''-OnC5H11)}-[Orn(4R-OH,5R-OCH2CH2NMe3+)]T[Hyp][hTyr(3S-OH,4S-OH)]T[Pro(3S-OH,4S-Me)]; lactam 1-C), the “TEAE: Abdominal abscess, patients” value [1, 3] was 1 (2.2) n (%), the “TEAE: Abdominal pain, patients” value [1, 3] was 4 (8.7) n (%) and the “TEAE: Acidosis, patients” value [1, 3] was 1 (2.2) n (%). The “TEAE: Acute kidney injury, patients” value [1, 3] was 1 (2.2) n (%), the “TEAE: Anaemia, patients” value [1, 3] was 7 (15.2) n (%) and the “TEAE: Atrial fibrillation, patients” value [1, 3] was 3 (6.5) n (%). The “TEAE: Bradycardia, patients” value [1, 3] was 1 (2.2) n (%), the “TEAE: Constipation, patients” value [1, 3] was 2 (4.3) n (%) and the “TEAE: Decubitus ulcer, patients” value [1, 3] was 3 (6.5) n (%). For the same compound, the “TEAE: Deep vein thrombosis, patients” value [1, 3] was 1 (2.2) n (%), the “TEAE: Diarrhoea, patients” value [1, 3] was 7 (15.2) n (%) and the “TEAE: Dyspnoea, patients” value [1, 3] was 0 (0) n (%). For the same compound, the “TEAE: Fluid overload, patients” value [1, 3] was 4 (8.7) n (%), the “TEAE: Hyperkalaemia, patients” value [1, 3] was 2 (4.3) n (%) and the “TEAE: Hypertension, patients” value [1, 3] was 3 (6.5) n (%). The “TEAE: Hypokalaemia, patients” value [1, 3] was 4 (8.7) n (%), the “TEAE: Hypotension, patients” value [1, 3] was 3 (6.5) n (%) and the “TEAE: Insomnia, patients” value [1, 3] was 4 (8.7) n (%). The “TEAE: Multiple organ dysfunction syndrome, patients” value [1, 3] was 3 (6.5) n (%), the “TEAE: Nausea, patients” value [1, 3] was 4 (8.7) n (%) and the “TEAE: Peripheral oedema, patients” value [1, 3] was 3 (6.5) n (%). For the same compound, the “TEAE: Pleural effusion, patients” value [1, 3] was 0 (0) n (%), the “TEAE: Pneumonia, patients” value [1, 3] was 3 (6.5) n (%) and the “TEAE: Pneumothorax, patients” value [1, 3] was 0 (0) n (%). The “TEAE: Pyrexia, patients” value [1, 3] was 2 (4.3) n (%), the “TEAE: Respiratory failure, patients” value [1, 3] was 0 (0) n (%) and the “TEAE: Sepsis, patients” value [1, 3] was 5 (10.9) n (%). For the same compound, the “TEAE: Septic shock, patients” value [1, 3] was 6 (13.0) n (%), the “TEAE: Vomiting, patients” value [1, 3] was 7 (15.2) n (%) and the “≥ 1 TEAE” value [1, 3] was 41 (89.1) n (%). For the same compound, the “≥ 1 TEAE leading to study/drug discontinuation” value [1, 3] was 8 (17.4) n (%), the “≥ 1 serious TEAE” value [1, 3] was 28 (60.9) n (%) and the “≥ 1 study drug-related TEAE” value [1, 3] was 4 (8.7) n (%). For the same compound, the “≥ 1 study drug-related TEAE leading to study/drug discontinuation” value [1, 3] was 0 (0) n (%), the “≥ 1 study drug-related serious TEAE” value [1, 3] was 1 (2.2) n (%) and the “TEAE: Abdominal abscess, event severity (n): mild/moderate/severe” value [1, 4] was 0/1/0. The “TEAE: Abdominal pain, event severity (n): mild/moderate/severe” value [1, 4] was 1/2/1, the “TEAE: Acidosis, event severity (n): mild/moderate/severe” value [1, 4] was 1/1/0 and the “TEAE: Acute kidney injury, event severity (n): mild/moderate/severe” value [1, 4] was 1/1/0. For the same compound, the “TEAE: Anaemia, event severity (n): mild/moderate/severe” value [1, 4] was 2/4/1, the “TEAE: Atrial fibrillation, event severity (n): mild/moderate/severe” value [1, 4] was 1/2/0 and the “TEAE: Bradycardia, event severity (n): mild/moderate/severe” value [1, 4] was 0/1/0. For the same compound, the “TEAE: Constipation, event severity (n): mild/moderate/severe” value [1, 4] was 2/0/0, the “TEAE: Decubitus ulcer, event severity (n): mild/moderate/severe” value [1, 4] was 2/1/0 and the “TEAE: Deep vein thrombosis, event severity (n): mild/moderate/severe” value [1, 4] was 1/0/0. The “TEAE: Diarrhoea, event severity (n): mild/moderate/severe” value [1, 4] was 6/1/0, the “TEAE: Dyspnoea, event severity (n): mild/moderate/severe” value [1, 4] was 0/0/0 and the “TEAE: Fluid overload, event severity (n): mild/moderate/severe” value [1, 4] was 0/3/1. For the same compound, the “TEAE: Hyperkalaemia, event severity (n): mild/moderate/severe” value [1, 4] was 2/0/0, the “TEAE: Hypertension, event severity (n): mild/moderate/severe” value [1, 4] was 2/1/0 and the “TEAE: Hypokalaemia, event severity (n): mild/moderate/severe” value [1, 4] was 3/1/0. The “TEAE: Hypotension, event severity (n): mild/moderate/severe” value [1, 4] was 2/1/0, the “TEAE: Insomnia, event severity (n): mild/moderate/severe” value [1, 4] was 3/1/0 and the “TEAE: Multiple organ dysfunction syndrome, event severity (n): mild/moderate/severe” value [1, 4] was 0/0/3. For the same compound, the “TEAE: Nausea, event severity (n): mild/moderate/severe” value [1, 4] was 0/4/0, the “TEAE: Peripheral oedema, event severity (n): mild/moderate/severe” value [1, 4] was 3/0/0 and the “TEAE: Pleural effusion, event severity (n): mild/moderate/severe” value [1, 4] was 0/0/0. For the same compound, the “TEAE: Pneumonia, event severity (n): mild/moderate/severe” value [1, 4] was 0/0/3, the “TEAE: Pneumothorax, event severity (n): mild/moderate/severe” value [1, 4] was 0/0/0 and the “TEAE: Pyrexia, event severity (n): mild/moderate/severe” value [1, 4] was 1/1/0. For the same compound, the “TEAE: Respiratory failure, event severity (n): mild/moderate/severe” value [1, 4] was 0/0/0, the “TEAE: Sepsis, event severity (n): mild/moderate/severe” value [1, 4] was 3/2/1 and the “TEAE: Septic shock, event severity (n): mild/moderate/severe” value [1, 4] was 0/1/5. The “TEAE: Vomiting, event severity (n): mild/moderate/severe” value [1, 4] was 4/4/0, the “Study drug-related serious TEAEs, events” value ([1]; each event n = 1) was “infusion-related reaction” and the half-life [2] was 120 to 140 h.
